Source: ChEMBL document CHEMBL2407056, “3-(Oxazolo[4,5-b]pyridin-2-yl)anilides as a novel class of potent inhibitors for the kinetoplastid Trypanosoma brucei, the causative agent for human African trypanosomiasis” (Eur J Med Chem, 2013)
Converted amounts (≈) assume the structure as drawn.

How the values were obtained:
[1] = Intrinsic clearance in human liver microsomes at 1 uM after 60 mins by LC-MS analysis; format: ADME, Microsome; conditions: read-out: CLH
Procedure, shortened: (§1)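 Compound at 1 µM final (1 in 500 dilution of stock) incubated at 37 °C with human liver microsomes in 0.1 M phosphate buffer pH 7.4, 0.4 mg/mL protein. First-order depletion rate from exponential decay fit used to derive in vitro CLint and half-life; predicted hepatic extraction ratio from scaled CLint with liver blood flow 20.7 mL/min/kg.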

[2] = Kinetic solubility of the compound in phosphate buffer at pH 6.5 by nephelometry; format: physicochemical; conditions: read-out: Kinetic_solubility
Procedure, shortened: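 DMSO stocks spiked into pH 6.5 phosphate buffer or 0.01 M HCl (about pH 2.0), final DMSO 1% (v/v). Solubility range determined by nephelometry.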

[3] = Half life in human liver microsomes at 1 uM by LC-MS analysis; format: ADME, Microsome; procedure, shortened: as §1
[4] = Partition coefficient, log D of the compound at pH 7.4 by HPLC analysis; format: physicochemical; conditions: octanol/water
Procedure, shortened: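 Chromatographic gradient HPLC: mobile phase 50 mM ammonium acetate pH 7.4 (or ammonium formate pH 3.0) with an acetonitrile gradient of 0–100% over 10 min; UV detection at 220 and 254 nm.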

[5] = Kinetic solubility of the compound in phosphate buffer at pH 2 by nephelometry; format: physicochemical; conditions: read-out: Kinetic_solubility
[6] = test system: L6; assay: Cytotoxicity against rat L6 cells after 70 hrs by Alamar blue assay; format: cell-based; conditions: L6, 70 h
Procedure, shortened: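 4000 L-6 cells per well in RPMI 1640 with L-glutamine and 10% FBS. Eleven 3-fold dilutions from 100 to 0.002 µg/mL for 70 h; Alamar Blue 2 h, fluorescence at ex 536/em 588 nm. IC50 by linear regression from sigmoidal curves; podophyllotoxin control.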

[7] = test system: Leishmania donovani; assay: Antimicrobial activity against Leishmania donovani MHOM/ET/67/L82 amastigote form after 70 hrs by Alamar blue assay; format: functional, organism-based; conditions: MHOM/ET/67/L82, 70 h
Procedure, shortened: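 Axenic amastigotes grown at 37 °C in SM medium pH 5.4 with 10% heat-inactivated FBS, 5% CO2; 10⁵ parasites per well exposed to eleven 3-fold dilutions (100 to 0.002 µg/mL) for 70 h. Alamar Blue (resazurin) added for 2–4 h, fluorescence read at ex 536/em 588 nm. IC50 by linear regression from sigmoidal curves; miltefosine control.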

[8] = test system: Plasmodium falciparum; assay: Antimicrobial activity against Plasmodium falciparum NF54 infected in human RBC after 48 hrs by [3H]hypoxanthine incorporation assay; format: functional, organism-based
Procedure, shortened: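 Erythrocytic stage, drug-sensitive strain, in hypoxanthine-free RPMI 1640 with HEPES, NaHCO3, neomycin, Albumax, human A+ red cells at 2.5% haematocrit, 0.3% parasitaemia. Eleven 3-fold dilutions from 100 to 0.002 µg/mL; 37 °C, 4% CO2/3% O2/93% N2. ³H-hypoxanthine added at 48 h, further 24 h, then harvested and scintillation-counted. IC50 by linear regression; chloroquine control.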

[9] = Selectivity index, ratio of IC50 for rat L6 cells to IC50 for Trypanosoma cruzi Tulahuen C2C4 amastigote stage; format: toxicity, cell-based; conditions: read-out: Ratio IC50
[10] = Selectivity index, ratio of IC50 for rat L6 cells to IC50 for Trypanosoma brucei rhodesiense STIB 900 bloodstream form; format: toxicity, cell-based; conditions: read-out: Ratio IC50
Procedure, shortened: (§2)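 Bloodstream forms (4×10³/well) in MEM with 25 mM HEPES, extra glucose, non-essential amino acids, 0.2 mM 2-mercaptoethanol, 1 mM pyruvate and 15% heat-inactivated horse serum. Eleven 3-fold dilutions from 100 to 0.002 µg/mL, 70 h at 37 °C/5% CO2; Alamar Blue 2 h, fluorescence at ex 536/em 588 nm; IC50 by linear regression; melarsoprol control. SI relative to L6 cells.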

[11] = test system: Trypanosoma cruzi; assay: Antitrypanosomal activity against Trypanosoma cruzi Tulahuen C2C4 amastigotes infected in rat L6 cells after 96 hrs by beta-galactosidase reporter gene assay; format: functional, organism-based; conditions: Tulahuen C2C4, L6, 96 h
Procedure, shortened: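 L-6 cells (2000/well, RPMI 1640 + 10% FBS, 2 mM L-glutamine) infected after 24 h with 5000 LacZ-expressing trypomastigotes. At 48 h the medium was replaced with eleven 3-fold drug dilutions (100 to 0.002 µg/mL). After 96 h, CPRG/Nonidet substrate added, colour read at 540 nm after 2–6 h. IC50 by linear regression from sigmoidal curves; benznidazole control.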

[12] = Selectivity index, ratio of IC50 for HEK293 cells to IC50 for Trypanosoma brucei brucei 427 bloodstream form; format: toxicity, cell-based; conditions: human, read-out: Ratio IC50
Procedure, shortened: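 HEK293 cells (55 µL of 72,727 cells/mL in DMEM + 10% FCS) in 384-well plates, 24 h at 37 °C/5% CO2. Drug diluted 1:21 from DMSO, final 83.34 to 0.0004 µM, 48 h. […] SI relative to T. b. brucei.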

[13] = test system: Trypanosoma brucei rhodesiense; assay: Antitrypanosomal activity against Trypanosoma brucei rhodesiense STIB 900 bloodstream form after 70 hrs by Alamar blue assay; format: functional, organism-based; conditions: STIB 900, 70 h; procedure, shortened: as §2
[14] = test system: Trypanosoma brucei brucei; assay: Antitrypanosomal activity against Trypanosoma brucei brucei 427 bloodstream form after 48 hrs by Alamar blue assay; format: functional, organism-based; conditions: Trypanosoma brucei, 427, 48 h
Procedure, shortened: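 Bloodstream parasites in 384-well plates, 24 h preincubation at 37 °C/5% CO2. DMSO dilutions diluted 1:21 in DMEM and added to give final 41.67 to 0.0004 µM; 48 h incubation. 70% Alamar Blue in HMI-9 + 10% FCS added, 2 h at 37 °C then 22 h at room temperature; read at ex 535/em 590 nm.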

[15] = test system: Leishmania donovani; assay: Antimicrobial activity against Leishmania donovani amastigote form infected in mouse peritoneal macrophage after 96 hrs by Giemsa staining method; format: functional, organism-based
Procedure, shortened: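 Mouse peritoneal macrophages (4×10⁴/well, RPMI 1640 + 10% heat-inactivated FBS) infected after 24 h with 1.2×10⁵ axenic amastigotes; free parasites removed at 4 h, drug dilutions added next day. After 96 h, methanol fixation and 10% Giemsa staining; infected and non-infected macrophages counted, % reduction in parasite burden vs controls, IC50 by linear regression; miltefosine control.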

microsomal CLint at 1 µM [1] [µL/min/mg]	solubility kinetic [2] [µg/mL]	half-life at 1 µM [3] [min]	logD [4]	solubility kinetic [5] [µg/mL]	IC50 [8] [nM]	IC50 [11] [nM]	IC50 [13] [nM]	IC50 [14] [nM]	IC50 [15] [nM]	SMILES	IC50 [6] [nM]	IC50 [7] [nM]	selectivity ratio [9]	selectivity ratio [10]	selectivity ratio [12]
258	1.6 (≈ 4.71 µM)	7	2.7	1.6 (≈ 4.71 µM)	7800	230	590	220	–	O=C(Nc1ccc(Cl)c(-c2nc3ncccc3o2)c1)c1ccco1	23000	1800	99	39	> 345
–	–	–	–	–	4900	260	91	300	12000	O=C(Nc1ccc(Cl)c(-c2nc3ncccc3o2)c1)c1ccoc1	65000	340	–	> 700	160
